One data set is described as follows: physchem. The following applies: octanol/water.
Data set [1] is described as follows: in vivo. The following applies: BALB/c, mouse, serum, 10 mg/kg.
A short description of data set [2]: in vivo. The following applies: beagle, dog, plasma, iv, 1 mg/kg.
The species named for data set [3] is Canis familiaris. The settings on record: dog, in vivo, po, 1 mg/kg.
A short description of data set [4]: in vivo. The settings on record: Sprague-Dawley, rat, blood, 10 mg/kg.
Data set [5] can be described thus: in vivo. The following applies: BALB/c, mouse, plasma, 10 mg/kg.
Data set [6] concerns Rattus norvegicus. The experiment in a line: Cmax in Sprague-Dawley rat at 10 mg/kg, iv. The following applies: in vivo.
Data set [7] in a line: AUC in Beagle dog at 1 mg/kg, po. The format is ADME, organism-based, Canis lupus familiaris. Details: dose 1 mg/kg, route oral. The following applies: plasma.
Data set [8] in a line: in vivo. The following applies: BALB/c, mouse, plasma, iv, 10 mg/kg.
Data set [9] is described as follows: in vivo. The following applies: BALB/c, mouse, 5 mg/kg.
Data set [10] in a line: in vivo. The settings on record: beagle, dog, po, 2 mg/kg.
A short description of data set [11]: in vivo. The following applies: Sprague-Dawley, rat, 10 mg/kg.
Data set [12] is described as follows: in vivo. The settings on record: BALB/c, mouse, 5 mg/kg. The source holds these as a separate data set.
Data set [13] in a line: in vivo. The settings on record: Sprague-Dawley, rat, 10 mg/kg. The source holds these as a separate data set.
Data set [14] in a line: AUC in Sprague-Dawley rat 10 mg/kg, po. The format is ADME, organism-based. Further details: dose 10 mg/kg, route oral. The following applies: plasma. Summed up: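 Male Sprague–Dawley rats, 6 weeks old, fasted 18 h, 3–4 per group. Oral dose 10 mg/5 ml/kg in 0.5% methylcellulose. Blood (0.4 ml) drawn at 0.25, 0.5, 1, 2 and 6 h. Plasma held at −20 °C, drug measured by LC/MS/MS, and PK parameters derived by non-compartmental analysis.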

Data set [15] is described as follows: in vivo. The following applies: beagle, dog, 1 mg/kg.
A short description of data set [16]: in vivo. The following applies: BALB/c, mouse, 10 mg/kg.
For data set [17], the species on record is Canis familiaris. The settings on record: dog, in vivo, po, 1 mg/kg. This is another data set of the same source.
The nature of data set [18]: AUC in BALB/c mouse at 10 mg/kg, po. Further details: dose 10 mg/kg, route oral. The following applies: plasma. It is filed as ADME, organism-based.
Data set [19] deals with Mus musculus. The data set is described as follows: Cmax in BALB/c mouse at 10 mg/kg, po after 15 mins. The settings on record: in vivo. Further details: dose 10 mg/kg, route oral. It is filed as ADME, organism-based. Summed up: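 Female BALB/c mice, 8 weeks old, 4 per group. Dosed orally at 10 mg/1 ml/kg in 0.5% CMC. Drug level estimated by adding serum (0.01–10% final) to a Eu-VCAM-1/Fc binding assay on CHO-K1 cells expressing human VLA-4.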

Data set [20] can be described thus: in vivo. The following applies: Sprague-Dawley, rat, plasma, iv, 10 mg/kg.
For data set [21], the species on record is Rattus norvegicus. The settings on record: in vivo, 10 mg/kg.
Data set [22] is described as follows: in vivo. The settings on record: BALB/c, mouse, serum, 50 mg/kg.
In data set [23] the test system is Mus musculus. The data set is described as follows: Cmax in BALB/c mouse at 20 mg/kg, po normalized to 10 mg/kg after 15 mins. The format is ADME, organism-based. Details: dose 20 mg/kg, route oral. The following applies: in vivo.
The species entered for data set [24] is Mus musculus. The following applies: in vivo, 10 mg/kg.
A short description of data set [25]: in vivo. The following applies: Sprague-Dawley, rat, plasma, 10 mg/kg.
The species named for data set [26] is Mus musculus. The following applies: in vivo, 5 mg/kg.
Data set [27] deals with Mus musculus. The experiment in a line: AUC in BALB/c mouse at 20 mg/kg, po normalized to 10 mg/kg. The format is ADME, organism-based, Plasma. The following applies: in vivo.

The record followed here is ChEMBL document CHEMBL1142898, “Synthesis and biological evaluation of benzoic acid derivatives as potent, orally active VLA-4 antagonists” (Bioorg Med Chem, 2007).

Broadly, the logD is lipophilicity at a set pH, counting ionised and neutral species. The low end stands for lower lipophilicity, the high end for higher lipophilicity. In the data set “physchem”, `O=C(Nc1ccc(CC(=O)N2C[C@@H](F)C[C@H]2COc2ccc(C(=O)O)cc2)cc1Cl)Nc1ccccc1Br` came in with a logD of 2.34. Further, the concentration at […] in “in vivo [1]” turned out to be 2160 ng/mL.
The AUC is the area under the concentration-time curve, a measure of exposure. A lower AUC goes with low exposure. A word on the MRT: it is the average time that molecules of a dose stay in the body. One may read the clearance as the volume of plasma or blood freed of the substance per unit of time. Low readings indicate a low capacity for elimination, high ones a high capacity for elimination. One may read the Cmax as the maximum level reached in the sampled fluid or tissue. As usually defined, the bioavailability is the share of a dose that reaches the circulation, judged against a reference dose that is usually intravenous. The Vd is the apparent volume that relates the amount in the body to the concentration in plasma or blood. Read a high Vd as wide distribution into tissue. `Cc1ccccc1NC(=O)Nc1ccc(CC(=O)N2C[C@@H](F)C[C@H]2COc2ccc(C(=O)O)cc2)cc1Cl`: the exposure (AUC) in “in vivo [2]” came to 5680 ng·h/mL; in [7], 3120 ng·h/mL; in the data set “in vivo [8]” it was 8900 ng·h/mL; in data set [14] it was 11500 ng·h/mL; in data set [18] it was 2540 ng·h/mL; in the data set “in vivo [20]”, 31900 ng·h/mL. In the data set filed under Canis familiaris [3], this compound yielded a Vdss of 0.14 L/kg. The MRT worked out at 1.7 h in “in vivo [4]”, 1.2 h in “in vivo [12]” and 1.6 h in “in vivo [15]”. The clearance was 18.5 mL/min/kg in “in vivo [5]” and 5.2 mL/min/kg in the data set listed under Rattus norvegicus [21]. The Cmax with Rattus norvegicus [6] amounted to 13000 ng/mL; in the data set filed under Canis familiaris [17], 2370 ng/mL; with Mus musculus [19] it was 2250 ng/mL. Besides, the logD in “physchem” is 1.61. For the same compound, the bioavailability was 28% in “in vivo [9]”, 55% in “in vivo [10]” and 36% in the data set “in vivo [13]”. The Vd turned out to be 0.24 L/kg in the data set “in vivo [11]” and 0.33 L/kg in “in vivo [16]”. The same compound came in with a concentration at […] in “in vivo [1]” of 3660 ng/mL.
Turning to `Cc1ccccc1NC(=O)Nc1ccc(CC(=O)N2C[C@@H](F)C[C@H]2COc2ccc(C(=O)O)cc2)cc1C`, the logD in the data set “physchem” was 1.09. In addition, the concentration at […] in the data set “in vivo [1]” came out at 368 ng/mL.
For the compound `COc1cc(CC(=O)N2C[C@@H](F)C[C@H]2COc2ccc(C(=O)O)cc2)ccc1NC(=O)Nc1ccccc1Cl`, in “in vivo [22]”, the concentration at 0.5 h was found to be 142 ng/mL. The compound also gave a logD in “physchem” of 1.87.
As to `O=C(Nc1ccccc1Cl)Nc1ccc(CC(=O)N2C[C@@H](F)C[C@H]2COc2ccc(C(=O)O)cc2)cc1Br`, the log distribution coefficient (logD) in “physchem” amounted to 2.17. Moreover, the concentration at […] in “in vivo [1]” worked out at 1880 ng/mL.
Take `Cc1cc(CC(=O)N2C[C@@H](F)C[C@H]2COc2ccc(C(=O)O)cc2)ccc1NC(=O)Nc1ccccc1Br`: the results for the Cmax in the data set on Mus musculus [23] and in the data set on Rattus norvegicus [6] were 391 ng/mL and 6700 ng/mL, respectively. Also, the MRT turned out to be 2 h in “in vivo [4]” and 2.3 h in the data set filed under Mus musculus [26]. In the data set filed under Mus musculus [24], the Vdss was 0.67 L/kg. Also, the clearance in the data set “in vivo [25]” was determined as 11.3 mL/min/kg. In addition, the log distribution coefficient (logD) in “physchem” was found to be 1.64. Further, the exposure (AUC) in the data set “in vivo [8]” turned out to be 5260 ng·h/mL; in data set [14], 5230 ng·h/mL; in the data set “in vivo [20]”, 15600 ng·h/mL; with Mus musculus [27], 1095 ng·h/mL. Moreover, the bioavailability in the data set “in vivo [9]” was 21%; in “in vivo [13]” it was 34%. In “in vivo [11]”, this compound displayed a volume of distribution (Vd) of 0.29 L/kg. The concentration at […] in the data set “in vivo [1]” came to 693 ng/mL.
In turn, `Cc1cc(CC(=O)N2C[C@@H](F)C[C@H]2COc2ccc(C(=O)O)cc2)ccc1NC(=O)Nc1ccccc1Cl` came in with a logD in the data set “physchem” of 1.69. In “in vivo [1]”, the concentration at […] came out at 472 ng/mL.
